Results reported in ChEMBL document CHEMBL1914308, “N-fused imidazoles as novel anticancer agents that inhibit catalytic activity of topoisomerase IIα and induce apoptosis in G1/S phase” (J Med Chem, 2011).
The source made the active and inactive calls. The calls are words filed in the database; no cut-off is given here.

Experiments:
HEK293 [1] = assay: Cytotoxicity against human HEK293 cells assessed as cell survival at 30 uM after 48 hrs by MTT assay; type: functional; conditions: HEK293, 48 h, read-out: Activity
[2] = biological target: T1, DNA topoisomerase 2-alpha (Homo sapiens, UniProt P11388); assay: Inhibition of human topoisomerase 2 alpha-mediated decatenation of kDNA at 100 uM by agarose gel electrophoresis
Summary of the method: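 150 ng kDNA with 2–4 units purified human topo II and 100 μM compound in DMSO, buffer 0.5 M Tris-HCl pH 8, NaCl, MgCl2, DTT, BSA with ATP (stock buffer concentrations), 20 μL, 37 °C 30 min. Stopped with SDS, proteinase K 37 °C 15 min; 1% agarose in TAE with 0.5 μg/mL EtBr; bands quantified by densitometry; etoposide 100 μM as reference.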

[3] = biological target: T1, DNA topoisomerase 2-alpha; assay: Inhibition of etoposide poisoning activity against human recombinant DNA topoisomerase 2alpha assessed as enhancement of in relaxation of supercoiled plasmid pBR322 DNA at 200 uM after 30 mins by agarose gel electrophoresis
[4] = biological target: T1, DNA topoisomerase 2-alpha; assay: Inhibition of etoposide poisoning activity against human recombinant DNA topoisomerase 2alpha assessed as enhancement of in relaxation of supercoiled plasmid pBR322 DNA at 100 uM after 30 mins by agarose gel electrophoresis
[5] = biological target: T1, DNA topoisomerase 2-alpha; assay: Inhibition of human topoisomerase 2 alpha-mediated relaxation of pRYG plasmid DNA at 100 uM by agarose gel electrophoresis
Summary of the method: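 250 ng supercoiled pRYG plasmid, 2–4 units hTopoIIα, 100 μM compound, ATP-containing Tris pH 8 buffer, 20 μL, 37 °C 30 min; SDS/proteinase K stop; 1% agarose in TAE without EtBr, post-stained 0.5 μg/mL EtBr; products quantified densitometrically.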

[6] = Cytotoxicity activity against african green monkey Vero assessed as cell survival at 100 uM after 48 hrs by MTT assay; type: cell-based; conditions: chlorocebus sabaeus, Vero cells; read-out: Activity
Summary of the method: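 MTT survival of HEK 293 and Vero cells after 48 h with compound at graded concentrations. DMEM, 10% FBS, 37 °C, 5% CO2; dilutions in DMEM from 100 mM DMSO stock, added at 60–70% confluence. Mean ± SD of three independent experiments.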

HEK293 [7] = assay: Cytotoxicity against human HEK293 cells assessed as cell survival after 48 hrs by MTT assay; type: functional; conditions: HEK293, 48 h, read-out: LC50 (the source's name)
Summary of the method: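 HEK 293 cells were cultured in DMEM with 10% FBS and antibiotics at 37 °C in 5% CO₂. At 60–70% confluence they were treated for 48 h with various concentrations, diluted in DMEM from 100 mM DMSO stocks. Survival was read by MTT. LC₅₀ is the concentration killing 50% of cells. Data are mean ± SD of three independent experiments.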

[8] = Anticlonogenic activity against african green monkey Vero after 48 hrs by crystal violet staining; type: ADME, cell-based; conditions: chlorocebus sabaeus, Vero cells; read-out: LC50
Summary of the method: (§1)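 HEK 293 and Vero cells were grown in DMEM with 10% FBS and 1% penicillin/streptomycin at 37 °C in 5% CO₂. At 60–70% confluence they were exposed for 48 h to a range of concentrations, diluted in DMEM from 100 mM DMSO stocks. Colony survival is expressed as %. Values are mean ± SD of three independent experiments; LC₅₀ is the concentration killing half the cells.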

HEK293 [9] = assay: Anticlonogenic activity against human HEK293 cells after 48 hrs by crystal violet staining; type: functional; conditions: HEK293, 48 h, read-out: LC50 (the source's name); summary of the method: as §1
Vero = assay: Anticlonogenic activity against african green monkey Vero cells assessed as inhibition of colony formation of cells at 20 to 100 uM after 48 hrs by crystal violet staining; type: cell-based; conditions: chlorocebus sabaeus
Summary of the method: (§2)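 Clonogenic survival in HEK 293 and Vero cells, 48 h exposure at graded concentrations; % survival plotted; mean ± SD of three independent experiments. Cells grown in DMEM with 10% FBS and 1% antibiotic at 37 °C, 5% CO2; compound diluted from 100 mM DMSO stock into DMEM, added at 60–70% confluence.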

HEK293 [10] = assay: Anticlonogenic activity against human HEK293 cells assessed as inhibition of colony formation of cells at 20 to 100 uM after 48 hrs by crystal violet staining; type: functional, cell-based; summary of the method: as §2
[11] = biological target: T1, DNA topoisomerase 2-alpha; assay: Inhibition of human topoisomerase 2 alpha-mediated unwinding of supercoiled DNA assessed as DNA intercalation at 100 uM by agarose gel electrophoresis
Summary of the method: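 250 ng negatively supercoiled E. coli plasmid incubated 20 min at 37 °C with 1 μg/mL ethidium bromide (intercalator control), 100 μM etoposide or test compound; run on 1% agarose in TAE without EtBr, then post-stained with 0.5 μg/mL EtBr; mobility retardation scored.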

[12] = biological target: T1, DNA topoisomerase 2-alpha; conditions: HEK293, 100 uM
[13] = biological target: T1, DNA topoisomerase 2-alpha; conditions: HEK293, 100 uM; remark: listed apart in the source

T1 sequence (P11388 whole entry): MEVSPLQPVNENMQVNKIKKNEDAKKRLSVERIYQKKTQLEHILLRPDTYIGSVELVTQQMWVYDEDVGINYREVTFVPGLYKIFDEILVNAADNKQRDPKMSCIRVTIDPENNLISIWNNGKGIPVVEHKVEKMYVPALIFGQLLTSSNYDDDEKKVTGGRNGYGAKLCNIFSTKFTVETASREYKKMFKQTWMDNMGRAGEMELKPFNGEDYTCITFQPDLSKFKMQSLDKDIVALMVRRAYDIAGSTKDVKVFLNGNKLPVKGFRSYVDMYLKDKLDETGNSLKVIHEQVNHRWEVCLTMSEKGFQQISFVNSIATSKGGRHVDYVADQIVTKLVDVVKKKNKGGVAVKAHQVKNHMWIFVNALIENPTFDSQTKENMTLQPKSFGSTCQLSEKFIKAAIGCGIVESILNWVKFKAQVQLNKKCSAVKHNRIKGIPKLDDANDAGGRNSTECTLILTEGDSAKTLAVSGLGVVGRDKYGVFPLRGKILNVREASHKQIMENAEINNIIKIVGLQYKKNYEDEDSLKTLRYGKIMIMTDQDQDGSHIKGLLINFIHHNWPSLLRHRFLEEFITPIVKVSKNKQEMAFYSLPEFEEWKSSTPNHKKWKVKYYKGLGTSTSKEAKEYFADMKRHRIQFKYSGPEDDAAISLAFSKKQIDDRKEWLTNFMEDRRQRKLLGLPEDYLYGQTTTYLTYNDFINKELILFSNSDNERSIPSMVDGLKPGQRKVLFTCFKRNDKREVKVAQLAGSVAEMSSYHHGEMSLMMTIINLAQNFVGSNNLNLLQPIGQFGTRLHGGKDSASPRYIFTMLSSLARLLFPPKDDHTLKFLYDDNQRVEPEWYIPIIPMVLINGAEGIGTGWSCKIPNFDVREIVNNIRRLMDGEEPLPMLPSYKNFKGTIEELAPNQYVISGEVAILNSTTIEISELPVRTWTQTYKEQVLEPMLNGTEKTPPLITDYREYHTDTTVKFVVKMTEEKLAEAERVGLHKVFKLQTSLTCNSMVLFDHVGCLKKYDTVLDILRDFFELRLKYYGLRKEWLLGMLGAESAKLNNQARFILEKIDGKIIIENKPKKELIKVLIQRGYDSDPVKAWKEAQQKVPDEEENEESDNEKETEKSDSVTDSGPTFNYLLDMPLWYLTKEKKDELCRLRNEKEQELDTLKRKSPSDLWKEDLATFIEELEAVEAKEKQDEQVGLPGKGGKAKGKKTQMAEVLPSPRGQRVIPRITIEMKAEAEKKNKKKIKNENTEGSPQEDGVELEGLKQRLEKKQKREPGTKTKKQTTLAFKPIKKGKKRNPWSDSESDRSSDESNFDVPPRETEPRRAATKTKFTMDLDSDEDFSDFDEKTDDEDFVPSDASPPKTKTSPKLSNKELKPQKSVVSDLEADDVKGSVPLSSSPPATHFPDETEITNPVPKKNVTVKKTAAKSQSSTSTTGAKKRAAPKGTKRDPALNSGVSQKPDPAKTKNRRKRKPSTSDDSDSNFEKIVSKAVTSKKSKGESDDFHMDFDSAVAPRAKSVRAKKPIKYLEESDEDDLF

SMILES: O=c1[nH]cc(F)c(=O)[nH]1 [FLUOROURACIL]
- viability at 30 µM (HEK293 [1]): 50%

SMILES: CC(C)(C)Nc1c(-c2cccc3ccccc23)nc2ccccn12
- inhibition [2]: Active

SMILES: CC(C)(C)Nc1c(-c2ccccc2)nc2cnccn12
- inhibition [2]: inactive

SMILES: CCOC(=O)c1cnn2c(NC(C)(C)C)c(-c3ccc(Cl)cc3)[nH]c12
- inhibition [3]: inactive
- inhibition [4]: inactive
- inhibition [2]: Active
- inhibition [5]: Active
- viability at 48 h, 100 µM [6]: < 50%
- CC50 (HEK293 [7]): 15 µM
- CC50 at 48 h [8]: 22 µM
- CC50 (HEK293 [9]): 15 µM
- inhibition (INH) (Vero): Dose-dependent effect
- inhibition (HEK293 [10]): Dose-dependent effect
- inhibition [11]: inactive

SMILES: CC(C)(C)Nc1c(-c2ccc(C(=O)O)cc2)nc2cnccn12
- inhibition [2]: inactive

SMILES: CCOC(=O)c1cnn2c(N)c(-c3ccc(Cl)cc3)[nH]c12
- inhibition [3]: inactive
- inhibition [4]: inactive
- inhibition [2]: Active
- inhibition [5]: Active
- viability at 48 h, 100 µM [6]: < 50%
- CC50 (HEK293 [7]): 25 µM
- CC50 at 48 h [8]: 62 µM
- CC50 (HEK293 [9]): 25 µM
- inhibition (INH) (Vero): Dose-dependent effect
- inhibition (HEK293 [10]): Dose-dependent effect
- inhibition [11]: inactive

SMILES: CN(C)c1ccc(-c2nc3ccccn3c2NC(C)(C)C)cc1
- inhibition [2]: Active

SMILES: CCCc1nc2ccccn2c1NC(C)(C)C
- inhibition [2]: inactive

SMILES: COc1cc([C@@H]2c3cc4c(cc3[C@@H](O[C@@H]3O[C@@H]5CO[C@@H](C)O[C@H]5[C@H](O)[C@H]3O)[C@H]3COC(=O)[C@H]23)OCO4)cc(OC)c1O [ETOPOSIDE]
- inhibition [3]: inactive
- inhibition [4]: Active
- CC50 (HEK293 [7]): 90 µM
- inhibition [11]: inactive
- inhibition [12]: inactive
- inhibition [13]: Active

SMILES: Nc1c(-c2ccc(Cl)cc2)nc2ccccn12
- inhibition [2]: Active
- inhibition [5]: Active

SMILES: Nc1c(-c2ccccn2)nc2ccc(Cl)cn12
- inhibition [2]: inactive

SMILES: Clc1ccc(-c2nc3cnccn3c2NC2CCCCC2)cc1
- inhibition [2]: inactive

SMILES: CC(C)(C)Nc1cnc2cnccn12
- inhibition [2]: inactive

SMILES: CC(C)(C)Nc1cnc2ccccn12
- inhibition [2]: inactive

SMILES: CC(C)(C)Nc1c(-c2ccc(Cl)cc2)nc2ccc(Cl)cn12
- inhibition [2]: Active
- inhibition [5]: Active

SMILES: CC(C)(C)Nc1c(-c2ccccc2Cl)nc2cnccn12
- inhibition [2]: Active

SMILES: CC(C)(C)Nc1c(-c2ccc(Cl)cc2)nc2[nH]c3ccccc3n12
- inhibition [2]: Active

SMILES: CC(C)(C)Nc1nc2ncccn2c1-c1ccc(C#N)cc1
- inhibition [2]: inactive

SMILES: Nc1c(-c2ccc(Cl)cc2)nc2cnccn12
- inhibition [3]: inactive
- inhibition [4]: inactive
- inhibition [2]: Active
- inhibition [5]: Active
- viability at 48 h, 100 µM [6]: < 50%
- CC50 (HEK293 [7]): 17 µM
- CC50 at 48 h [8]: 28 µM
- CC50 (HEK293 [9]): 16 µM
- inhibition (INH) (Vero): Dose-dependent effect
- inhibition (HEK293 [10]): Dose-dependent effect
- inhibition [11]: inactive

SMILES: CC(C)(C)Nc1c(-c2ccc(F)cc2)nc2ccc(Cl)cn12
- inhibition [2]: Active

SMILES: CC(C)(C)Nc1c(-c2ccc[nH]2)nc2ccccn12
- inhibition [2]: inactive

SMILES: CC(C)(C)Nc1c(-c2ccccn2)nc2ccccn12
- inhibition [2]: Active
- inhibition [5]: Active

SMILES: COc1cccc(-c2nc3cnccn3c2NC(C)(C)C)c1
- inhibition [2]: inactive

SMILES: CC(C)(C)Nc1c(-c2ccc(Cl)cc2)nc2cnccn12
- inhibition [3]: inactive
- inhibition [4]: inactive
- inhibition [2]: Active
- inhibition [5]: Active
- viability at 48 h, 100 µM [6]: < 50%
- CC50 (HEK293 [7]): 10 µM
- CC50 at 48 h [8]: 25 µM
- CC50 (HEK293 [9]): 20 µM
- inhibition (INH) (Vero): Dose-dependent effect
- inhibition (HEK293 [10]): Dose-dependent effect
- inhibition [11]: inactive

SMILES: Cc1ccn2c(NC(C)(C)C)c(-c3ccc(Cl)cc3)nc2c1
- inhibition [2]: inactive

SMILES: CC(C)(C)Nc1c(-c2ccc(Cl)cc2)nc2ccccn12
- inhibition [2]: inactive

SMILES: CCOC(=O)c1cnn2c(NC3CCCCC3)c(-c3ccc(Cl)cc3)[nH]c12
- inhibition [2]: Active

SMILES: N#Cc1ccc(-c2nc3ccc(Br)cn3c2N)cc1
- inhibition [2]: Active

SMILES: CC(C)(C)Nc1c(-c2ccc(Cl)cc2)nc2ncccn12
- inhibition [2]: Active

SMILES: COc1ccc(-c2nc3cnccn3c2N)cc1
- inhibition [2]: Active
- inhibition [5]: Active
